Experimental data from PMC12257511 (Journal of the American Chemical Society, 2025).
Where a SMILES comes first, the peptide text is derived from it. Bridges are numbered along the chain shown (N, C = ends).

Legend:
αSyn [1] = biological target: T1, αSyn (Homo sapiens, UniProt P37840); test: ThT/ANS fluorescence assay of spontaneous αSyn aggregation; format: biochemical
In short: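 αSyn monomer diluted in 10× PBS with 20 μM ThT and 50 μM ANS (from 1 mM stock) and test compound at 0.1–10 mol equiv, prepared on ice. Plate held at 37 °C, cycling 3 min shaking/27 min quiescence. Bottom read: ThT ex 440 nm, ANS ex 380 nm, em 480 nm; three repeats per sample. […].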

αSyn1–103 = test: Phase separation assay with C-terminally truncated αSyn; format: biochemical, human; settings: 400 μM peptide, DIC images
αSyn [2] = biological target: T1, αSyn; test: Phase separation assay of αSyn with peptides; format: biochemical
In short: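 αSyn monomer dissolved in 10 mM NaOH to neutral pH, filtered, stored at −80 °C as a 400 μM stock. Mixed with 10% PEG in buffer pH 7.5 (DIC series: 20 mM sodium phosphate) and test compound from DMSO stock, 1% DMSO final. αSyn 100 μM unless stated (20–200 μM range); peptide 10–1,000 μM. Incubated 30 min at 4 °C. DIC at room temperature; turbidity at 600 nm, 1 mm cell, Peltier-controlled.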

[3] = Self-assembly and solubility of the peptide itself; format: physicochemical; settings: microscopy and turbidity measurements, absence of αSyn
In short: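 Test compound alone, without αSyn, added from DMSO stock to 10% PEG buffer at 1% DMSO final, over a range of concentrations. Incubated 30 min at 4 °C. Turbidity read at 600 nm in a 1 mm cell; supernatant fluorescence also measured.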

Structure (SMILES): C[C@@H](O)[C@H](NC(=O)[C@H](CCCNC(=N)N)NC(=O)[C@H](Cc1c[nH]c2ccccc12)NC(=O)[C@H](Cc1c[nH]c2ccccc12)NC(=O)[C@H](CCCNC(=N)N)NC(=O)[C@@H]1CCCN1C(=O)[C@H](CCCCN)NC(=O)[C@@H]1CSCC(=O)N[C@@H](Cc2ccc(O)cc2)C(=O)N[C@@H](CCC(N)=O)C(=O)N[C@@H](CCCNC(=N)N)C(=O)N[C@@H](Cc2c[nH]c3ccccc23)C(=O)N1)C(=O)N[C@@H](CS)C(=O)N[C@@H](Cc1ccc(O)cc1)C(=O)N[C@@H](Cc1c[nH]c2ccccc12)C(=O)N[C@@H](CS)C(=O)NCC(=O)N[C@@H](CCCCN)C(=O)N[C@@H](CCCCN)C(=O)N[C@@H](CCCCN)C(N)=O [FL2] ({CH2CO}-YQRWCKPRWWRTCYWCGKKK-NH2; thioether N-5)
- ANS fluorescence in the droplets (αSyn [1]; 400 μM FL2, 3 h incubation at 37 °C, fluorescence images): increase in ANS fluorescence intensity in the droplets
- Effect on spontaneous αSyn fibril formation, condition ii (αSyn [1]; 10% PEG in PBS, 0.1 to 10 mol equiv peptide, ThT, 37 °C, three repeats): a reduction in both ThT fluorescence intensity and lag time
- Maximum ThT and ANS intensity at high peptide concentrations (αSyn [1]; conditions ii and iii): decrease of magnitude of ThT signal and increase of ANS intensity
- Effect on spontaneous αSyn fibril formation, condition i (αSyn [1]; no PEG, PBS buffer, 0.1 to 10 mol equiv peptide, ThT, 37 °C, three repeats): no acceleration of the fibril formation of αSyn but rather expanded the lag time
- LLPS efficiency with αSyn1–103 (class label in DIC image) (αSyn1–103): formed aggregates rather than liquid droplets
- Temperature-dependent turbidity of the condensates (αSyn [2]; PBS buffer, 400 μM FL2 or 1 mM FD1): dissociated to a dispersed monomeric state as the temperature increased
- Concentration dependence of droplet formation (αSyn [2]; peptide 10–1,000 μM, 100 μM αSyn, 30 min at 4 °C, turbidity at 600 nm and fluorescence of the dilute phase): concentration-dependent increase in droplet formation
- Self-assembly of the peptide itself [3]: tends to undergo self-assembly and/or LLPS at high concentrations
